Several values for one entry are separate records, joined by “and”; a condition that tells them apart may be missing. Identical values can stand only once.
Columns and labels:
[1] = target: AD plaques (β-amyloid plaques) in human brain tissue homogenates (Homo sapiens, UniProt P05067); assay: In vitro competition binding assay against [18F]-AV-45 in AD brain homogenates
How it was run: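 Gray matter from human Alzheimer's brain sections with plaques, homogenized in PBS pH 7.2 (20–50 μg per tube). Incubated with [18F]-AV-45 and competitor (10−5–10−10 M, serially diluted in PBS with 0.1% BSA) in 1 mL final, 37 °C for 120 min. IMPY 600 nM defined nonspecific binding. Bound and free separated by vacuum filtration. Ki by nonlinear regression; n = 5–6.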

[2] = tested on: male ICR mice; assay: In-vivo biodistribution study in mice; design: species or system mouse; details: for Blood uptake / Bone uptake / Brain uptake / Heart uptake / Kidney uptake / Liver uptake / Lung uptake / Muscle uptake / Pancreas uptake / Skin uptake / Spleen uptake: iv tail vein; for in vivo de-fluorination (from bone (femur) values): within 30 min post injection
How it was run: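 Normal male ICR mice (20–25 g), 6 per group, under isoflurane (1–2%, 1 L oxygen/min). Each received 25 μCi radiotracer in 0.15 mL saline via lateral tail vein. Killed by cardiac excision under anesthesia at 2 and 30 min. Organs weighed and gamma-counted. Percent dose per gram calculated against counts of 1.0% of initial dose, taken from 100-fold diluted injectate aliquots.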

AD plaques (β-amyloid plaques) in human brain tissue homogenates, sequence (P05067 672-713 limits assumed): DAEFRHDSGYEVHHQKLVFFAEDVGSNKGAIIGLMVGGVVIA

Row | Blood uptake ([2]; 2 min post injection) [% dose/gram] | Bone uptake ([2]; 2 min post injection) [% dose/gram] | Heart uptake ([2]; 2 min post injection) [% dose/gram] | Kidney uptake ([2]; 2 min post injection) [% dose/gram] | Liver uptake ([2]; 2 min post injection) [% dose/gram] | Lung uptake ([2]; 2 min post injection) [% dose/gram] | Muscle uptake ([2]; 2 min post injection) [% dose/gram] | Pancreas uptake ([2]; 2 min post injection) [% dose/gram] | Skin uptake ([2]; 2 min post injection) [% dose/gram] | Spleen uptake ([2]; 2 min post injection) [% dose/gram] | Blood uptake ([2]; 30 min post injection) [% dose/gram] | Bone uptake ([2]; 30 min post injection) [% dose/gram] | Heart uptake ([2]; 30 min post injection) [% dose/gram] | Kidney uptake ([2]; 30 min post injection) [% dose/gram] | Liver uptake ([2]; 30 min post injection) [% dose/gram] | Lung uptake ([2]; 30 min post injection) [% dose/gram] | Muscle uptake ([2]; 30 min post injection) [% dose/gram] | Pancreas uptake ([2]; 30 min post injection) [% dose/gram] | SMILES | Brain uptake ([2]; 2 min post injection) | Brain uptake ([2]; 30 min post injection) | further results
1 | 9.34 ± 1.37 | 2.00 ± 0.33 | 13.1 ± 3.08 | 14.1 ± 2.85 | 22.2 ± 3.99 | 7.09 ± 1.37 | 1.32 ± 0.50 | 5.13 ± 1.08 | 0.79 ± 0.20 | 4.81 ± 1.18 | 4.94 ± 0.91 | 2.27 ± 0.41 | 3.72 ± 0.84 | 6.83 ± 1.93 | 19.1 ± 3.65 | 3.53 ± 0.38 | 1.56 ± 0.27 | 2.28 ± 0.48 | CNc1ccc(/C=C/c2ccc(OCCOCCOCCNC(=O)CO/N=C/c3ccc(OCCOCCOCCF)nc3)nc2)cc1 [[^18F]23, 2-((E)-(6-(2-(2-(2-fluoroethoxy)ethoxy)ethoxy)pyridin-3-yl)methyleneaminooxy)-N-(2-(2-(2-(5-((E)-4-(methylamino)styryl)pyridin-2-yloxy)ethoxy)ethoxy)ethyl)acetamide] | 1.69 % dose/gram and 1.69 ± 0.44 % dose/gram | 0.96 ± 0.16 % dose/gram | Ki [1]: 11.8 ± 3.06 nM; Skin uptake ([2]; 30 min post injection): 1.50 ± 0.25 % dose/gram; Spleen uptake ([2]; 30 min post injection): 3.57 ± 0.68 % dose/gram; in vivo de-fluorination (from bone (femur) values) [2]: very little de-fluorination
2 | 4.19 ± 1.04 | 1.76 ± 0.31 | 12.3 ± 1.79 | 15.4 ± 3.54 | 29.4 ± 5.09 | 3.70 ± 1.06 | 1.42 ± 0.46 | 3.32 ± 0.58 | 1.14 ± 0.44 | 3.11 ± 0.45 | 2.81 ± 0.22 | 1.62 ± 0.10 | 4.17 ± 0.61 | 7.78 ± 0.85 | 10.9 ± 1.17 | 2.43 ± 0.33 | 2.01 ± 0.21 | 2.22 ± 0.23 | CNc1ccc(/C=C/c2ccc(OCCOCCOCCOCCOCCOCCNC(=O)CO/N=C/c3ccc(OCCOCCOCCF)nc3)nc2)cc1 [[^18F]24, 2-((E)-(6-(2-(2-(2-fluoroethoxy)ethoxy)ethoxy)pyridin-3-yl)methyleneaminooxy)-N-(17-(5-((E)-4-(methylamino)styryl)pyridin-2-yloxy)-3,6,9,12,15-pentaoxaheptadecyl)acetamide] | 0.48 % dose/gram and 0.48 ± 0.12 % dose/gram | 0.92 % dose/gram and 0.92 ± 0.11 % dose/gram | Skin uptake ([2]; 30 min post injection): 1.78 ± 0.13 % dose/gram; Spleen uptake ([2]; 30 min post injection): 1.63 ± 0.19 % dose/gram; in vivo de-fluorination (from bone (femur) values) [2]: very little de-fluorination
